In ChEMBL document CHEMBL4339227, “Stereoselective Synthesis of C-2 Alkylated Trihydroxypiperidines: Novel Pharmacological Chaperones for Gaucher Disease” (ACS Med Chem Lett, 2019):
The source made the active and inactive calls. No cut-off for these calls is given here.

Experiments:
[1] = Inhibition of GCase in human leukocytes extracts using 4-methylumbelliferyl-beta-D-glucoside substrate incubated for 1 hr by spectrophotometry; type: cell-based
Outline: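 Human leukocyte homogenates were used as the GCase source. IC50 was derived from GCase activity measured across a range of inhibitor concentrations.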

[2] = organism: Homo sapiens; assay: Inhibition of GCase in human leukocytes extracts at 1 mM using 4-methylumbelliferyl-beta-D-glucoside substrate incubated for 1 hr by spectrophotometry relative to untreated control; type: cell-based
Outline: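 Human leukocyte homogenates were used as the GCase source. Enzyme activity was measured with the test compound at 1 mM, and the result was expressed as percent inhibition.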

[3] = organism: Homo sapiens; assay: Chaperone activity at GCase N370/RecNcil mutant in human fibroblasts derived from Gaucher patient assessed as increase in GCase activity at 10 nM incubated for 4 days using 4-methylumbelliferyl-beta-D-glucoside substrate by spectrophotometry relative to untreated control
[4] = organism: Homo sapiens; assay: Chaperone activity at GCase N370/RecNcil mutant in human fibroblasts derived from Gaucher patient assessed as increase in GCase activity at 1 uM incubated for 4 days using 4-methylumbelliferyl-beta-D-glucoside substrate by spectrophotometry relative to untreated control
[5] = organism: Homo sapiens; assay: Chaperone activity at GCase N370/RecNcil mutant in human fibroblasts derived from Gaucher patient assessed as increase in GCase activity incubated for 4 days using 4-methylumbelliferyl-beta-D-glucoside substrate by spectrophotometry relative to untreated control
[6] = organism: Homo sapiens; assay: Chaperone activity at GCase N370/RecNcil mutant in human fibroblasts derived from Gaucher patient assessed as increase in GCase activity at 100 uM incubated for 4 days using 4-methylumbelliferyl-beta-D-glucoside substrate by spectrophotometry relative to untreated control
[7] = organism: Homo sapiens; assay: Chaperone activity at GCase N370/RecNcil mutant in human fibroblasts derived from Gaucher patient assessed as increase in GCase activity at 100 uM relative to untreated control
[8] = organism: Homo sapiens; assay: Chaperone activity at GCase N370/RecNcil mutant in human fibroblasts derived from Gaucher patient assessed as increase in GCase activity at 50 nM incubated for 4 days using 4-methylumbelliferyl-beta-D-glucoside substrate by spectrophotometry relative to untreated control
[9] = Competitive inhibition of GCase in human leukocytes extracts using 4-methylumbelliferyl-beta-D-glucoside substrate incubated for 1 hr by spectrophotometry; type: cell-based
[10] = organism: Homo sapiens; assay: Chaperone activity at GCase N370/RecNcil mutant in human fibroblasts derived from Gaucher patient assessed as increase in GCase activity at 10 uM incubated for 4 days using 4-methylumbelliferyl-beta-D-glucoside substrate by spectrophotometry relative to untreated control
[11] = organism: Homo sapiens; assay: Chaperone activity at GCase L444P GBA gene mutant mutant in human fibroblasts derived from Gaucher patient assessed as increase in GCase activity at 100 uM incubated for 4 days using 4-methylumbelliferyl-beta-D-glucoside substrate by spectrophotometry relative to untreated control
[12] = organism: Homo sapiens; assay: Chaperone activity at GCase N370/RecNcil mutant in human fibroblasts derived from Gaucher patient assessed as increase in GCase activity at 50 uM incubated for 4 days using 4-methylumbelliferyl-beta-D-glucoside substrate by spectrophotometry relative to untreated control

Structure (SMILES)	IC50 [1]	inhibition [2]	other results
CCCCCCCC[C@@H]1NC[C@@H](O)[C@@H](O)[C@@H]1O	93.5 µM	80%	fold change (FC) [3]: 1.3
CCCCCCCC[C@H]1[C@@H](O)[C@H](O)[C@H](O)CN1C	> 1000 µM	50%	–
CCCCCCCCCCCCC[C@@H]1NC[C@@H](O)[C@@H](O)[C@@H]1O	160 µM	88%	Activity [5]: inactive
CCCCCCCCN1C[C@@H](O)C(O)[C@H](O)C1	30 µM	98%	fold change (FC) [6]: 1.26; fold change (FC) [7]: 1.25
CCCCCCCCCCC[C@@H]1NC[C@@H](O)[C@@H](O)[C@@H]1O	100 µM	96%	fold change (FC) [8]: 1.3
CCCCCCCCCCCC[C@H]1NC[C@@H](O)[C@@H](O)[C@@H]1O	1.5 µM	95%	fold change (FC) [4]: 1.4; Ki [9]: 3.6 µM
CCCCCCCC[C@H]1NC[C@@H](O)[C@@H](O)[C@@H]1O	29.3 µM	100%	fold change (FC) [10]: 1.6; fold change (FC) [11]: 1.8; fold change (FC) [12]: 1.9; Ki [9]: 18.5 µM; fold change (FC) [3]: 1.4

Continued by falling IC50 [1], values first:

IC50 [1]	inhibition [2]	Structure (SMILES)	other results
23.3 µM	91%	CCCCCCCCCCCC[C@@H]1NC[C@@H](O)[C@@H](O)[C@@H]1O	fold change (FC) [4]: 1.4
9 µM	98%	CCCCCCCCCCCCC[C@H]1NC[C@@H](O)[C@@H](O)[C@@H]1O	–
7 µM	100%	CCCCCCCCCCC[C@H]1NC[C@@H](O)[C@@H](O)[C@@H]1O	fold change (FC) [8]: 1.2
